In ChEMBL document CHEMBL2321804, “Development of small-molecule P-gp inhibitors of the N-benzyl 1,4-dihydropyridine type: novel aspects in SAR and bioanalytical evaluation of multidrug resistance (MDR) reversal properties” (Bioorg Med Chem, 2013):

Tests used:
[1] = biological target: T1, ATP-dependent translocase ABCB1 (Homo sapiens, UniProt P08183); experiment: Inhibition of human MDR1 expressed in mouse L5178Y cells assessed as […] by measuring fluorescence activity ratio at 10 uM preincubated for 10 mins measured after 40 mins relative to control; type: cell-based
How it was run: (§1)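 Transfected P-gp L5178Y subline and parental cells, 1 x 10^6/mL in serum-free McCoy's 5A, were preincubated 10 min at rt with inhibitor (DMSO stock 1.0 mg/mL). Rhodamine 123 followed (5 µL of 0.5 mM), 40 min at 37 °C, then two PBS washes. Flow cytometry on 1 x 10^4 cells. FAR = MDR/parental uptake, each normalised to its own untreated control.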

[2] = biological target: T1, ATP-dependent translocase ABCB1; experiment: Inhibition of human MDR1 expressed in mouse L5178Y cells assessed as […] by measuring fluorescence activity ratio at 1 uM preincubated for 10 mins measured after 40 mins relative to control; type: cell-based; how it was run: as §1
[3] = Cytotoxicity against mouse L5178Y cells assessed as cell viability at 2.5 uM after 24 hrs by MTT assay; type: cell-based; settings: read-out: Activity
How it was run: (§2)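 Parental L5178Y mouse T-lymphoma cells and the human mdr1-transfected P-gp subline were kept in McCoy's 5A with 10% FCS, 2 mM L-glutamine and gentamicin, 37 °C, 5% CO2; the subline also got colchicine 60 ng/mL. Dihydropyridines were added at 1 to 80 µM final, 24 h at 37 °C. MTT was read at 560 nm after SDS/acetic acid/DMSO lysis. Triplicate runs.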

[4] = Cytotoxicity against mouse L5178Y cells assessed as cell viability at 10 uM after 24 hrs by MTT assay; type: cell-based; settings: read-out: Activity; how it was run: as §2
[5] = biological target: T1, ATP-dependent translocase ABCB1; experiment: Inhibition of human MDR1 expressed mouse L5178Y cells assessed as reduction of liposomal daunorubicin IC50 for cytotoxicity at 10 uM after 24 hrs by MTT assay; type: cell-based
[6] = Cytotoxicity against mouse L5178Y cells expressing p-gp assessed as cell viability at 10 uM after 24 hrs by MTT assay; type: ADME, cell-based; settings: read-out: Activity; how it was run: as §2
[7] = biological target: T1, ATP-dependent translocase ABCB1; experiment: Inhibition of human MDR1 expressed mouse L5178Y cells assessed as reduction of liposomal daunorubicin IC50 for cytotoxicity at 2.5 uM after 24 hrs by MTT assay; type: cell-based
How it was run: (§3)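 Liposomal daunorubicin (DaunoXome) was tested in the P-gp overexpressing L5178Y subline after preincubation with inhibitor at 2.5 µM or higher levels, 24 h at 37 °C, 5% CO2. Readout was MTT, lysis, then A560. IC50 came from mean percent growth inhibition of triplicate runs.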

[8] = Cytotoxicity against mouse L5178Y cells expressing p-gp assessed as cell viability at 2.5 uM after 24 hrs by MTT assay; type: ADME, cell-based; settings: read-out: Activity; how it was run: as §2
L5178Y [9] = experiment: Cytotoxicity against mouse L5178Y cells after 24 hrs by MTT assay; type: functional, cell-based
How it was run: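 Mouse T-lymphoma L5178Y parental cells and the mdr1-transfected L5178Y mdr subline were grown in McCoy's 5A with 10% FCS (mdr subline kept in colchicine 60 ng/mL). Compounds were tested at 1 to 80 µM final for 24 h at 37 °C in 5% CO2. MTT was added for 4 h, then SDS/acetic acid/DMSO lysis and A560 read-out. Run in triplicate.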

L5178Y [10] = experiment: Cytotoxicity against mouse L5178Y cells expressing p-gp after 24 hrs by MTT assay; type: functional, cell-based
How it was run: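 Daunorubicin, 0.01 to 10 µM, was given to the P-gp expressing L5178Y subline (McCoy's 5A, 10% FCS, colchicine 60 ng/mL) in 96-well plates, 24 h at 37 °C, 5% CO2. MTT (5 mg/mL stock) was added for 4 h, cells were lysed 30 min in SDS/acetic acid/DMSO, and A560 was read. IC50 came from mean percent growth inhibition of triplicate runs.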

L5178Y [11] = experiment: Ratio of IC50 for mouse L5178Y cells expressing p-gp to IC50 for mouse L5178Y cells; type: functional
How it was run: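 Parental L5178Y and P-gp-expressing L5178Y mdr cells were exposed to daunorubicin at 0.01–10 µM plus P-gp inhibitor for 24 h at 37 °C in 5% CO2. Viability was read by MTT (4 h) with SDS/acetic acid/DMSO lysis and A560. IC50s came from mean percent growth inhibition in triplicate, and the ratio is the mdr-line IC50 over the parental IC50.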

[12] = biological target: T1, ATP-dependent translocase ABCB1; experiment: Inhibition of human MDR1 expressed mouse L5178Y cells assessed as reduction of liposomal daunorubicin IC50 for cytotoxicity at 1 uM after 24 hrs by MTT assay; type: cell-based; design: scale not given: the % may be the effect or the level left
[13] = biological target: T1, ATP-dependent translocase ABCB1; experiment: Inhibition of human MDR1 expressed mouse L5178Y cells assessed as reduction of liposomal daunorubicin IC50 for cytotoxicity at 5 to 10 uM after 24 hrs by MTT assay; type: cell-based; how it was run: as §3
[14] = biological target: T1, ATP-dependent translocase ABCB1; experiment: Inhibition of human MDR1 expressed mouse L5178Y cells assessed as reduction of daunorubicin IC50 for cytotoxicity at 5 to 10 uM after 24 hrs by MTT assay; type: cell-based
How it was run: (§4)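 Daunorubicin at 0.01 to 10 µM was combined with inhibitor at 2.5, 5 or 10 µM in the P-gp overexpressing L5178Y subline, 24 h at 37 °C, 5% CO2. Readout was MTT (4 h), SDS/acetic acid/DMSO lysis, A560. IC50 came from mean percent growth inhibition, n = 3.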

[15] = biological target: T1, ATP-dependent translocase ABCB1; experiment: Inhibition of human MDR1 expressed mouse L5178Y cells assessed as reduction of daunorubicin IC50 for cytotoxicity at 2.5 uM after 24 hrs by MTT assay; type: cell-based; design: scale not given: the % may be the effect or the level left; how it was run: as §4

T1 sequence (P08183 whole entry): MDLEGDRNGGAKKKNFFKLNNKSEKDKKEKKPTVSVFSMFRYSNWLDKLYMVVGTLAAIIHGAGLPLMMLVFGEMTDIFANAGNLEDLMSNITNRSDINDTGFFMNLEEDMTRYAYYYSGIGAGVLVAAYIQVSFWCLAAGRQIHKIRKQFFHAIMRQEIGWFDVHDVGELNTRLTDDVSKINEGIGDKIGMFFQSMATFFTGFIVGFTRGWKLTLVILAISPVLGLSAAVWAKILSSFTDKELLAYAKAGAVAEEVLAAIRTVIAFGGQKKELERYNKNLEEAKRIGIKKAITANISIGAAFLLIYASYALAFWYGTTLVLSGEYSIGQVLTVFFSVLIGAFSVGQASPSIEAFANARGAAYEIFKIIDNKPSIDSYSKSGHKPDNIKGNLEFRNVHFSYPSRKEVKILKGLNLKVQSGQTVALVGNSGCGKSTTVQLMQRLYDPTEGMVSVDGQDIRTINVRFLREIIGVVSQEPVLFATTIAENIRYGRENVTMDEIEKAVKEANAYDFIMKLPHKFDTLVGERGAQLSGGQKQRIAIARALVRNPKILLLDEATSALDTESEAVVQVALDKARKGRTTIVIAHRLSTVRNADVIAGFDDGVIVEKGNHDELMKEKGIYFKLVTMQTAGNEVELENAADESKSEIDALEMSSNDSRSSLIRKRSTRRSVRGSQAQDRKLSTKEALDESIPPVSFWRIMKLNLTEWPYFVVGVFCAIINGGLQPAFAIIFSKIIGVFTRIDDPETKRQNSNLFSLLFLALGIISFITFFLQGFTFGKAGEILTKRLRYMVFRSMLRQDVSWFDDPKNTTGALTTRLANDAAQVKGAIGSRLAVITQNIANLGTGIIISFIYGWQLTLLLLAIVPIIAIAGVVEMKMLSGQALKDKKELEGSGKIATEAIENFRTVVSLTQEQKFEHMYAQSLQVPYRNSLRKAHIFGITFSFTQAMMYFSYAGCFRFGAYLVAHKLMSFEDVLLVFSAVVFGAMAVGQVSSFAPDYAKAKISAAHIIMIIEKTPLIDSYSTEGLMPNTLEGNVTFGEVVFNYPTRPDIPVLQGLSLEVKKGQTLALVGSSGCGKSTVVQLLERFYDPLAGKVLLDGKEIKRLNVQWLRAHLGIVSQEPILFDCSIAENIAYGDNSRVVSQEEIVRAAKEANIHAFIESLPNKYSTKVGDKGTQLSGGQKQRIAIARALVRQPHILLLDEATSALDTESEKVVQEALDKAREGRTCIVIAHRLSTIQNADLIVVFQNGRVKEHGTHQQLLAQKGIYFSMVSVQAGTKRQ

Compound `CCOC(=O)C1=CN(Cc2cccc3ccccc23)C=CC1c1ccccc1` (configuration not stated) has an RFU [1] of 2.74 and an RFU [2] of 1.28.
Compound `CCOC(=O)C1=CN(Cc2ccccc2)C=CC1c1cccc(Cl)c1` (configuration not stated) has an RFU [1] of 2.67 and an RFU [2] of 1.25.
For `COC(=O)C1=CN(Cc2cccc3ccccc23)C=CC1c1ccccc1` (configuration not stated), the RFU [1] was 2.19 and the RFU [2] was 1.19.
For `COC(=O)C1=CN(Cc2ccccc2)C=CC1c1cccc(Br)c1` (configuration not stated), the RFU [1] was 1.22 and the RFU [2] was 1.05.
Work on `COC(=O)C1=CN(Cc2ccc(C)cc2)C=CC1c1ccccc1` (configuration not stated) yielded a viability at 24 h, 2.5 µM [3] of 95%, an RFU [1] of 7.8 and an RFU [2] of 1.72. The viability at 24 h, 10 µM [4] was 75%, the Activity [5] was “Active” and the viability at 24 h, 10 µM [6] was 75%. The Activity [7] was “Active” and the viability at 24 h, 2.5 µM [8] was 81%.
Work on `COc1cccc2c1C(=O)c1c(O)c3c(c(O)c1C2=O)C[C@@](O)(C(C)=O)C[C@@H]3O[C@H]1C[C@H](N)[C@H](O)[C@H](C)O1` (stereo in doubt; form 1) [DAUNORUBICIN] yielded an IC50 (L5178Y [9]) of 300 nM and an IC50 (L5178Y [10]) of 2.32 µM.
Work on `COC(=O)C1=CN(Cc2ccccc2)C=CC1c1ccccc1OC` (configuration not stated) yielded an RFU [1] of 1.76 and an RFU [2] of 1.13.
With `COc1cccc2c1C(=O)c1c(O)c3c(c(O)c1C2=O)C[C@@](O)(C(C)=O)C[C@@H]3O[C@H]1C[C@H](N)[C@H](O)[C@H](C)O1` (stereo in doubt; form 2) [DAUNORUBICIN] the IC50 (L5178Y [9]) was 730 nM, the IC50 (L5178Y [10]) was 7.73 µM and the “Ratio IC50” value (L5178Y [11]) was >10.
In the case of `CCOC(=O)C1=CN(Cc2ccccc2OC)C=CC1c1ccccc1` (configuration not stated), the RFU [1] is reported as 4.64 and the RFU [2] is reported as 1.72.
For `COC(=O)C1=CN(Cc2ccc(OC)cc2)C=CC1c1ccccc1` (configuration not stated), the RFU [1] was 4.13 and the RFU [2] was 1.5.
For `COC(=O)C1=CN(Cc2ccccc2)C=CC1c1cccc2ccccc12` (configuration not stated), the RFU [1] was 2.35 and the RFU [2] was 1.22.
For `CCOC(=O)C1=CN(Cc2ccccc2)C=CC1c1ccc(C)cc1` (configuration not stated), the RFU [1] was 2.54 and the RFU [2] was 1.34.
Work on `COc1ccc(CCN(C)CCCC(C#N)(c2ccc(OC)c(OC)c2)C(C)C)cc1OC` (configuration not stated) [VERAPAMIL] yielded an RFU [1] of 2.94 and an RFU [2] of 0.89.
For `CCOC(=O)C1=CN(Cc2ccccc2)C=CC1c1cccc(C(F)(F)F)c1` (configuration not stated), the RFU [1] was 2.33 and the RFU [2] was 1.17.
`CCOC(=O)C1=CN(Cc2ccccc2)C=CC1c1ccccc1OC` (configuration not stated) showed an RFU [1] of 2.38 and an RFU [2] of 1.18.
With `COC(=O)C1=CN(Cc2ccccc2OC)C=CC1c1ccccc1` (configuration not stated) the RFU [1] was 3.97 and the RFU [2] was 1.82.
Work on `CCOC(=O)C1=CN(Cc2ccccc2)C=CC1c1ccc(OC)cc1` (configuration not stated) yielded an RFU [1] of 3.13 and an RFU [2] of 1.52.
`COC(=O)C1=CN(Cc2ccccc2)C=CC1c1ccc(C)cc1` (configuration not stated) gave an RFU [1] of 1.88 and an RFU [2] of 1.11.
In the case of `CCOC(=O)C1=CN(Cc2ccc(OC)cc2)C=CC1c1ccccc1` (configuration not stated), the viability at 24 h, 2.5 µM [3] is reported as 97%, the RFU [1] is reported as 4.89 and the RFU [2] is reported as 1.32. For the same compound, the viability at 24 h, 10 µM [4] was 100%, the Activity [12] was > 60% and the Activity [13] was “Active”. For the same compound, the Activity [5] was “Active”, the viability at 24 h, 10 µM [6] was 85% and the Activity [7] was “Active”.
With `CCOC(=O)C1=CN(Cc2ccc(C)cc2)C=CC1c1ccccc1` (configuration not stated) the RFU [1] was 7.8, the RFU [2] was 2.54 and the Activity [14] was “Active”. The Activity [15] was > 50% and the Activity [5] was “Active”.
`CCOC(=O)C1=CN(Cc2ccccc2)C=CC1c1cccc(Br)c1` (configuration not stated) gave an RFU [1] of 2.76 and an RFU [2] of 1.27.
Compound `CCOC(=O)C1=CN(Cc2ccccc2)C=CC1c1cccc2ccccc12` (configuration not stated) has an RFU [1] of 3.45 and an RFU [2] of 1.43.
In the case of `COC(=O)C1=CN(Cc2ccccc2)C=CC1c1cccc(C(F)(F)F)c1` (configuration not stated), the RFU [1] is reported as 1.53 and the RFU [2] is reported as 1.05.
For `COC(=O)C1=CN(Cc2ccccc2)C=CC1c1cccc(Cl)c1` (configuration not stated), the RFU [1] was 1.39 and the RFU [2] was 1.12.
`COC(=O)C1=CN(Cc2ccccc2)C=CC1c1ccc(OC)cc1` (configuration not stated) gave an RFU [1] of 2.95 and an RFU [2] of 0.85.
